This is an account of results in ChEMBL document CHEMBL4613269, “2-((4-Arylpiperazin-1-yl)methyl)benzonitrile Derivatives as Orally Available Inhibitors of Hepatitis C Virus with a Novel Mechanism of Action” (J Med Chem, 2020).

Calls of active or inactive are those of the source. The rule behind the calls is not given here.

Data set [1] concerns Hepatitis C virus. As to the kind of experiment: Antiviral activity against HCV expressing NS5B S282T mutant by qRT-PCR analysis based by Reed-Muench method. Type of data set: functional, organism-based, Hepacivirus hominis. The gist of the method: (§1)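 Huh7.5 cells seeded at 3×10^4/cm², infected 24 h later with wild-type or mutant HCV stock while compound or solvent was added at the same time. Intracellular HCV RNA measured by qRT-PCR at 72 h, normalised to GAPDH, 2^-ΔCT method. EC50 by Reed & Muench from eight-step 1:5 serial dilutions, triplicate wells.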
(In qPCR the cycle at which signal appears reflects the starting amount.)

Data set [2] in a line: Drug level in Sprague-Dawley rat at 5 mg/kg, iv measured after 24 hrs post dose by LC-MS/MS analysis. As to conditions: in vivo, read-out: Drug uptake. Type of data set: ADME, organism-based. The gist of the method: (§2)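 Single dose to fasted (12 h) animals: oral gavage 15 mg/kg as suspension in 0.5% CMC-Na, or iv 5 mg/kg dissolved in citric acid buffer pH 5.0 with 2.5% DMSO. Jugular vein blood on heparin at 0.08 (iv only) to 72 h. Plasma assayed by LC-MS/MS; parameters from noncompartmental analysis.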

A short description of data set [3]: Toxicity in Kunming mouse assessed as induction of mortality at 250 to 1000 mg/kg dosed via single oral gavage and measured on day 7 post treatment. As to conditions: in vivo. Type of data set: organism-based. In outline:
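Kunming mice, 4 groups of n = 6 (3 male, 3 female). Fasted from 12 h before to 1 h after dosing. Single oral gavage of 250, 500 or 1000 mg/kg suspended in 0.5% CMC-Na, or vehicle alone. Followed for 7 days: survival, body weight before and at day 7. Day-7 blood taken for AST, ALT, urea nitrogen and creatinine.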

The next data set concerns Zika virus. As to the kind of experiment: Antiviral activity against Zika virus infected in Vero E6 cells assessed as reduction in virus-induced cytopathic effect incubated for 96 hrs by CCK8 assay. As to conditions: Vero C1008, 96 h. Type of data set: functional, organism-based.
The nature of data set [4]: Drug level in beagle dog at 15 mg/kg, po measured after 72 hrs post dose by LC-MS/MS analysis. Type of data set: ADME, organism-based, Canis lupus familiaris. Particulars: in vivo, read-out: Drug uptake. The gist of the method: as §2
Data set [5] relates to Hepatitis C virus. As to the kind of experiment: Synergistic antiviral activity against HCV infected in human Huh7.5 cells assessed as reduction in HCV core protein level by measuring (q) value at 0.1 uM in presence of 0.1 uM sofosbuvir incubated for 72 hrs by Western blot assay based Webb method relative to control. It counts as functional, Hepacivirus hominis. The gist of the method:
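Huh7.5 cells in 6-well plates were infected with HCV in the presence of 0.1 μM test compound combined with simeprevir 0.025 μM, sofosbuvir 0.1 μM or daclatasvir 0.016 nM. Western blot at 72 h gave HCV core protein relative to actin, normalized to control. q calculated by Webb's method (q<1 antagonism, =1 addition, >1 synergy); over 3 independent experiments.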
A general note: In western blotting, separated proteins are transferred to a membrane and probed.

Data set [6] is described as follows: Apparent Volume of distribution in beagle dog at 5 mg/kg, iv measured after 0.08 to 72 hrs post dose by LC-MS/MS analysis. Type of data set: ADME, organism-based, Canis lupus familiaris. Particulars: in vivo, read-out: Vz. In outline: as §2
Data set [7] can be described thus: Cytotoxicity in human Huh7.5 cells assessed as reduction in cell viability incubated for 96 hrs by MTT assay. Type of data set: cell-based. In outline:
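Huh7.5 cells seeded 24 h before compound addition. Viability read by MTT at 96 h. Eight-step 1:5 serial dilutions in triplicate; CC50 by Reed & Muench; three independent experiments.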
(Tetrazolium dyes change colour on reduction, which living cells bring about.)

Data set [8] deals with Hepatitis C virus. As to the kind of experiment: Antiviral activity against HCV J6/JFH/JC1 infected in human Huh7.5 cells incubated for 72 hrs by In-Cell Western assay. Particulars: J6/JFH/JC1, Huh7.5, 72 h. Type of data set: functional, organism-based, Hepacivirus hominis. The gist of the method:
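Huh7.5 cells infected with HCVcc (MOI 0.1) and treated with compound at the same time for 72 h. Cells fixed with PFA, permeabilized, then stained for HCV Core and GAPDH with IR-dye secondaries. Core signal normalized to GAPDH. Eight-step 1:5 dilutions in triplicate; EC50 by Reed & Muench; mean of three experiments.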

In data set [9] the test system is Hepatitis C virus. As to the kind of experiment: Antiviral activity against HCV J6/JFH/JC1 infected in human Huh7.5 cells assessed as reduction in viral RNA levels incubated for 72 hrs by qRT-PCR analysis. Type of data set: functional, organism-based. The gist of the method: (§3)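 Huh7.5 cells seeded 24 h, then infected with wild-type (or mutant) HCV with compound added at the same time. Incubated 72 h. Intracellular HCV RNA measured by qRT-PCR, 2^-ΔCt method, normalized to GAPDH. Eight-step 1:5 serial dilutions in triplicate; EC50 by Reed & Muench; three independent experiments.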

Data set [10] in a line: Half life in Sprague-Dawley rat at 15 mg/kg, po measured after 0.08 to 72 hrs post dose by LC-MS/MS analysis. It counts as ADME, organism-based. Particulars: in vivo. The gist of the method:
as §2

Data set [11] has as its system Hepatitis C virus. As to the kind of experiment: Antiviral activity against HCV expressing NS3 D168V mutant by qRT-PCR analysis based by Reed-Muench method. It counts as functional, organism-based, Hepacivirus hominis. The gist of the method: as §1
The test system of data set [12] is Hepatitis C virus. As to the kind of experiment: Antiviral activity against HCV GS4.3 infected in human Huh7.5 cells assessed as […] at 0.008 to 1 uM incubated with drug for 2 hrs after viral infection and measured after 72 hrs by Western blot assay. Type of data set: functional, organism-based. As to conditions: Hepacivirus hominis.
The nature of data set [13]: Tmax in beagle dog at 15 mg/kg, po measured after 0.08 to 72 hrs post dose by LC-MS/MS analysis. It counts as ADME, organism-based, Canis lupus familiaris. Particulars: in vivo.
The subject of data set [14] is Hepatitis C virus. As to the kind of experiment: Antiviral activity against HCV GS4.3 infected in human Huh7.5 cells assessed as […] at 0.008 to 1 uM simultaneously treated with viral infection and measured after 72 hrs by Western blot assay. Type of data set: functional, organism-based. Particulars: Hepacivirus hominis.
The nature of data set [15]: Drug level in Sprague-Dawley rat at 15 mg/kg, po measured after 24 hrs post dose by LC-MS/MS analysis. As to conditions: in vivo, read-out: Drug uptake. Type of data set: ADME, organism-based. The gist of the method: as §2
In another data set the test system is Coxsackievirus B3. As to the kind of experiment: Antiviral activity against Coxsackievirus B3 infected in Vero cells assessed as reduction in virus-induced cytopathic effect incubated for 48 hrs by Reed-Muench method. It counts as functional, organism-based. As to conditions: Enterovirus B.
The test system of data set [16] is Hepatitis C virus. As to the kind of experiment: Resistance index, ratio of EC50 for antiviral activity against HCV with glycoprotein E1 F291V mutant infected in human Huh7.5 cells to EC50 for Antiviral activity against HCV with wild type glycoprotein E1 infected in human Huh7.5 cells. It counts as functional, Hepacivirus hominis. In outline: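 Huh7.5 cells seeded at 3×10^4/cm² and incubated 24 h, then infected with wild-type or E1 F291V mutant HCV while simultaneously treated with compound in eight-step 1:5 serial dilutions, run in triplicate. Intracellular HCV RNA was read by qRT-PCR at 72 h (2^-ΔCT, normalized to GAPDH). EC50 by Reed & Muench; the index is mutant EC50 over wild-type EC50.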

Data set [17] has as its system Hepatitis C virus. As to the kind of experiment: Antiviral activity against HCV GS4.3 infected in human Huh7.5 cells assessed as reduction in viral replication at 0.3125 to 5 uM simultaneously treated with viral infection for 4 hrs and measured after 72 hrs by In-Cell Western assay. Type of data set: functional, organism-based. Particulars: Hepacivirus hominis. In outline: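 Huh7.5 cells infected with HCV while incubated with compound, either for 4 h across a concentration series or at 1.0 µM for varied times down to 15 min. Supernatant then replaced with fresh medium. Intracellular Core protein measured by In-Cell Western at 72 h.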

Data set [18] in a line: Clearance in Sprague-Dawley rat at 5 mg/kg, iv measured after 0.08 to 72 hrs post dose by LC-MS/MS analysis. Type of data set: ADME, organism-based. As to conditions: in vivo. In outline:
as §2

A short description of data set [19]: Clearance in beagle dog at 15 mg/kg, po measured after 0.08 to 72 hrs post dose by LC-MS/MS analysis. It counts as ADME, organism-based, Canis lupus familiaris. As to conditions: in vivo. In outline:
as §2

Data set [20] deals with Hepatitis C virus. As to the kind of experiment: Antiviral activity against wild type HCV by qRT-PCR analysis based by Reed-Muench method. Type of data set: functional, organism-based, Hepacivirus hominis. The gist of the method:
as §3

Data set [21] in a line: Cmax in beagle dog at 5 mg/kg, iv measured after 0.08 to 72 hrs post dose by LC-MS/MS analysis. Type of data set: ADME, organism-based, Canis lupus familiaris. Details: dose 5 mg/kg, route intravenous. Particulars: in vivo. The gist of the method:
as §2

As a reminder, the EC50 is the concentration needed to bring the measured effect to its halfway point. Broadly, the CC50 is the concentration that lowers cell viability or growth by half. A word on the half-life: it is the time in which the quantity being followed falls by half. Lower therefore signals rapid decline. By Tmax is commonly meant the time at which the peak concentration occurs. As a reminder, the clearance is the rate of elimination divided by the concentration. Read a high clearance as efficient removal. For orientation: CL/F means the apparent clearance, not corrected for the fraction that reaches the circulation. What is called Cmax is the maximum level reached in the sampled fluid or tissue. Take `CN(C)CCN(C)c1ccc(C#N)c(CN2CCN(c3ccc(Cl)cc3)CC2)c1`: the concentration for a half-maximal effect (EC50) was 4.4 nM with Hepatitis C virus [1]; 5.15 µM with Zika virus; 83 to 125 nM in the data set with Hepatitis C virus [8]; 22 nM in the data set with Hepatitis C virus [9] (J6/JFH/JC1, Huh7.5, 72 h); 30 nM in the data set on Hepatitis C virus [11]; 7.41 µM in the data set with Coxsackievirus B3. Further, the EC50 in the data set with Hepatitis C virus [20] is 3 nM. Besides, the results for the concentration at 24 h in data set [2] and in data set [15] were 77 ng/mL and 119 ng/mL, respectively. The Activity entry was “Non-Toxic” in data set [3], “Dose-dependent effect” with Hepatitis C virus [9] (Hepacivirus hominis) and “Dose-dependent effect” in the data set with Hepatitis C virus [17]. In [4], the concentration at 72 h came to 0.69 ng/mL. In addition, in the data set on Hepatitis C virus [5], the Ratio is recorded as 1.08. Also, the Vd in data set [6] stood at 49.2 L/kg. The CC50 at 96 h in data set [7] is 12.8 to 14.8 µM. Besides, in data set [10], the half-life was 770 min. Also, the result in the data set on Hepatitis C virus [12] and in the data set with Hepatitis C virus [14] was Active. For the same compound, in [13], the Tmax is 3 h. Also, the “Ratio EC50” value in the data set on Hepatitis C virus [16] was 20. Further, the clearance in [18] is 18.1 mL/min/kg. In data set [19], this compound gave a CL/F of 200 mL/min/kg. Besides, the highest level in data set [21] (Cmax) was 532 ng/mL.
